Where a SMILES comes first, the peptide text is derived from it.
What was measured:
[1] = molecular target: T1, Orexin/Hypocretin receptor type 1 (Homo sapiens) (UniProt O43613); test: Agonist activity at human OX1 receptor overexpressed in CHO-RD-HGA16 cells assessed as calcium mobilization at 10 uM after 15 mins by fluorescence assay relative to control; type: functional, cell-based
T1 sequence (whole entry): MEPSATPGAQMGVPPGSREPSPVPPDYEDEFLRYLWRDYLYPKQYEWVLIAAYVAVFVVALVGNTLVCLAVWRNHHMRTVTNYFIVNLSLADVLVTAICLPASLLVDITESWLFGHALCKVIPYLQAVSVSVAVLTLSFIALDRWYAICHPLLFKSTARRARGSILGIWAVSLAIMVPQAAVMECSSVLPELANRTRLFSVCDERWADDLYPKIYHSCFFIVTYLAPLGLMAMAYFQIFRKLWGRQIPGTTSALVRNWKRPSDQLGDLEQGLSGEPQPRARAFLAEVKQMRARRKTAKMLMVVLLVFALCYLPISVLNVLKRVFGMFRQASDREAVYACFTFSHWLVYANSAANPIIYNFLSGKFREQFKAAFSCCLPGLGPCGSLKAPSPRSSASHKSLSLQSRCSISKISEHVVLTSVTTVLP

Homo sapiens = species: Homo sapiens; test: Selectivity ratio of EC50 for human OX2 receptor to EC50 for human OX1 receptor
Orexin receptor type 2 = molecular target: T2, Orexin receptor type 2 (Homo sapiens, UniProt O43614); test: Agonist activity at human OX2 receptor overexpressed in CHO-RD-HGA16 cells assessed as calcium mobilization after 15 mins by fluorescence assay; type: functional, cell-based
T2 sequence (O43614 whole entry): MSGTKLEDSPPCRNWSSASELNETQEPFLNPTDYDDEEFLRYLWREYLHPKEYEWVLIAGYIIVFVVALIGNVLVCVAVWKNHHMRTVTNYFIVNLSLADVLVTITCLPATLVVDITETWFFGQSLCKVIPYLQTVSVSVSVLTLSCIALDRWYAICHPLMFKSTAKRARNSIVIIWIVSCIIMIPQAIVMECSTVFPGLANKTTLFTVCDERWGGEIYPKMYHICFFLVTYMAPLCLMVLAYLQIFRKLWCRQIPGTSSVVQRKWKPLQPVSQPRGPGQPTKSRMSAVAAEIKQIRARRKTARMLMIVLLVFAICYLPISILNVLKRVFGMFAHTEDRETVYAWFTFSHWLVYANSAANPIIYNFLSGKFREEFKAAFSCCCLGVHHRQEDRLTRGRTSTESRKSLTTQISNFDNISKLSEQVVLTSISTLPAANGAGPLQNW

[2] = molecular target: T3, Orexin/Hypocretin receptor type 1 (Homo sapiens, UniProt O43613); test: Agonist activity at human OX1 receptor overexpressed in CHO-RD-HGA16 cells assessed as calcium mobilization after 15 mins by fluorescence assay; type: functional, cell-based
T3 sequence (O43613 whole entry): T1 sequence (whole entry)
Outline: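 EC50 from 8-point half-log concentration-response curves. Values are means of at least three independent experiments in duplicate, with SEM, or means of two independent duplicate experiments.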

SMILES	Calcium response at 10 uM relative to control [1]	Ratio EC50 (Homo sapiens)	EC50 (Orexin receptor type 2)	EC50 [2]
CC[C@H](C)[C@H](NC(=O)CNC(=O)[C@H](C)NC(=O)[C@H](C)NC(=O)[C@H](Cc1cnc[nH]1)NC(=O)[C@H](CC(N)=O)NC(=O)CNC(=O)[C@H](C)NC(=O)CNC(=O)[C@@H](N)Cc1cnc[nH]1)C(=O)N[C@@H](CC(C)C)C(=O)N[C@H](C(=O)N[C@@H](CC(C)C)C(N)=O)[C@@H](C)O (H-HGAGNHAAGILTL-NH2)	< 50%			
CC[C@H](C)[C@H](NC(=O)CNC(=O)[C@H](C)NC(=O)[C@H](C)NC(=O)[C@H](Cc1cnc[nH]1)NC(=O)[C@H](CC(N)=O)NC(=O)CNC(=O)[C@H](C)NC(=O)CNC(=O)[C@H](Cc1cnc[nH]1)NC(=O)[C@H](CC(C)C)NC(=O)[C@H](CC(C)C)NC(=O)[C@H](C)NC(=O)[C@@H](N)Cc1ccc(O)cc1)C(=O)N[C@@H](CC(C)C)C(=O)N[C@H](C(=O)N[C@@H](CC(C)C)C(N)=O)[C@@H](C)O (H-YALLHGAGNHAAGILTL-NH2)		5.6	439 nM	78.9 nM
CC[C@H](C)[C@H](NC(=O)CNC(=O)[C@H](C)NC(=O)[C@H](C)NC(=O)[C@H](Cc1cnc[nH]1)NC(=O)[C@H](CC(N)=O)NC(=O)CNC(=O)[C@H](C)NC(=O)CNC(=O)[C@H](Cc1cnc[nH]1)NC(=O)[C@H](CC(C)C)NC(=O)[C@H](C)NC(=O)[C@H](CCC(=O)O)NC(=O)[C@@H](N)Cc1ccc(O)cc1)C(=O)N[C@@H](CC(C)C)C(=O)N[C@H](C(=O)N[C@@H](CC(C)C)C(N)=O)[C@@H](C)O (H-YEALHGAGNHAAGILTL-NH2)		8.9	1890 nM	212 nM
CC[C@H](C)[C@H](NC(=O)CNC(=O)[C@H](C)NC(=O)[C@H](C)NC(=O)[C@H](Cc1cnc[nH]1)NC(=O)[C@H](CC(N)=O)NC(=O)CNC(=O)[C@H](C)NC(=O)CNC(=O)[C@H](Cc1cnc[nH]1)NC(=O)[C@H](C)NC(=O)[C@H](CC(C)C)NC(=O)[C@H](CCC(=O)O)NC(=O)[C@@H](N)Cc1ccc(O)cc1)C(=O)N[C@@H](CC(C)C)C(=O)N[C@H](C(=O)N[C@@H](CC(C)C)C(N)=O)[C@@H](C)O (H-YELAHGAGNHAAGILTL-NH2)		2.4	7850 nM	3230 nM
CC[C@H](C)[C@H](NC(=O)CNC(=O)[C@H](C)NC(=O)[C@H](C)NC(=O)[C@H](Cc1cnc[nH]1)NC(=O)[C@H](CC(N)=O)NC(=O)CNC(=O)[C@H](C)NC(=O)CNC(=O)[C@H](C)NC(=O)[C@H](CC(C)C)NC(=O)[C@H](CC(C)C)NC(=O)[C@H](CCC(=O)O)NC(=O)[C@@H](N)Cc1ccc(O)cc1)C(=O)N[C@@H](CC(C)C)C(=O)N[C@H](C(=O)N[C@@H](CC(C)C)C(N)=O)[C@@H](C)O (H-YELLAGAGNHAAGILTL-NH2)		3.9	1910 nM	493 nM
CC[C@H](C)[C@H](NC(=O)CNC(=O)[C@H](C)NC(=O)[C@H](C)NC(=O)[C@H](Cc1cnc[nH]1)NC(=O)[C@H](CC(N)=O)NC(=O)[C@H](C)NC(=O)[C@H](C)NC(=O)CNC(=O)[C@H](Cc1cnc[nH]1)NC(=O)[C@H](CC(C)C)NC(=O)[C@H](CC(C)C)NC(=O)[C@H](CCC(=O)O)NC(=O)[C@@H](N)Cc1ccc(O)cc1)C(=O)N[C@@H](CC(C)C)C(=O)N[C@H](C(=O)N[C@@H](CC(C)C)C(N)=O)[C@@H](C)O (H-YELLHGAANHAAGILTL-NH2)		1.3	1360 nM	1040 nM
CC[C@H](C)[C@H](NC(=O)CNC(=O)[C@H](C)NC(=O)[C@H](C)NC(=O)[C@H](Cc1cnc[nH]1)NC(=O)[C@H](CC(N)=O)NC(=O)CNC(=O)[C@H](C)NC(=O)CNC(=O)[C@@H]1CCCN1C(=O)[C@H](CC(C)C)NC(=O)[C@H](CC(C)C)NC(=O)[C@H](CCC(=O)O)NC(=O)[C@@H](N)Cc1ccc(O)cc1)C(=O)N[C@@H](CC(C)C)C(=O)N[C@H](C(=O)N[C@@H](CC(C)C)C(N)=O)[C@@H](C)O (H-YELLPGAGNHAAGILTL-NH2)		1.7	1990 nM	1200 nM
CC[C@H](C)[C@H](NC(=O)CNC(=O)[C@H](C)NC(=O)[C@H](C)NC(=O)[C@H](Cc1cnc[nH]1)NC(=O)[C@H](CC(N)=O)NC(=O)CNC(=O)[C@H](C)NC(=O)CNC(=O)[C@H](Cc1cnc[nH]1)NC(=O)[C@@H]1CCCN1C(=O)[C@H](CC(C)C)NC(=O)[C@H](CCC(=O)O)NC(=O)[C@@H](N)Cc1ccc(O)cc1)C(=O)N[C@@H](CC(C)C)C(=O)N[C@H](C(=O)N[C@@H](CC(C)C)C(N)=O)[C@@H](C)O (H-YELPHGAGNHAAGILTL-NH2)		1.4	1610 nM	1130 nM
CC[C@H](C)[C@H](NC(=O)CNC(=O)[C@H](C)NC(=O)[C@H](C)NC(=O)[C@H](Cc1cnc[nH]1)NC(=O)[C@H](CC(N)=O)NC(=O)CNC(=O)[C@H](C)NC(=O)CNC(=O)[C@H](Cc1cnc[nH]1)NC(=O)[C@H](CC(C)C)NC(=O)[C@@H]1CCCN1C(=O)[C@H](CCC(=O)O)NC(=O)[C@@H](N)Cc1ccc(O)cc1)C(=O)N[C@@H](CC(C)C)C(=O)N[C@H](C(=O)N[C@@H](CC(C)C)C(N)=O)[C@@H](C)O (H-YEPLHGAGNHAAGILTL-NH2)		1.2	1010 nM	865 nM
CC[C@H](C)[C@H](NC(=O)CNC(=O)[C@H](C)NC(=O)[C@H](C)NC(=O)[C@H](Cc1cnc[nH]1)NC(=O)[C@H](CC(N)=O)NC(=O)CNC(=O)[C@H](C)NC(=O)CNC(=O)[C@H](Cc1cnc[nH]1)NC(=O)[C@H](CC(C)C)NC(=O)[C@H](CC(C)C)NC(=O)[C@@H]1CCCN1C(=O)[C@@H](N)Cc1ccc(O)cc1)C(=O)N[C@@H](CC(C)C)C(=O)N[C@H](C(=O)N[C@@H](CC(C)C)C(N)=O)[C@@H](C)O (H-YPLLHGAGNHAAGILTL-NH2)		5.1	729 nM	143 nM

More lines, in order of falling EC50 (Orexin receptor type 2), values ahead:

Calcium response at 10 uM relative to control [1]	Ratio EC50 (Homo sapiens)	EC50 (Orexin receptor type 2)	EC50 [2]	SMILES
	0.8	2320 nM	3070 nM	CC[C@H](C)[C@H](NC(=O)CNC(=O)[C@H](C)NC(=O)[C@H](C)NC(=O)[C@H](Cc1cnc[nH]1)NC(=O)[C@H](C)NC(=O)CNC(=O)[C@H](C)NC(=O)CNC(=O)[C@H](Cc1cnc[nH]1)NC(=O)[C@H](CC(C)C)NC(=O)[C@H](CC(C)C)NC(=O)[C@H](CCC(=O)O)NC(=O)[C@@H](N)Cc1ccc(O)cc1)C(=O)N[C@@H](CC(C)C)C(=O)N[C@H](C(=O)N[C@@H](CC(C)C)C(N)=O)[C@@H](C)O (H-YELLHGAGAHAAGILTL-NH2)
	0.9	2180 nM	2480 nM	CC[C@H](C)[C@H](NC(=O)CNC(=O)[C@H](C)NC(=O)[C@H](C)NC(=O)[C@H](Cc1cnc[nH]1)NC(=O)[C@H](CC(N)=O)NC(=O)CNC(=O)[C@H](C)NC(=O)[C@@H]1CCCN1C(=O)[C@H](Cc1cnc[nH]1)NC(=O)[C@H](CC(C)C)NC(=O)[C@H](CC(C)C)NC(=O)[C@H](CCC(=O)O)NC(=O)[C@@H](N)Cc1ccc(O)cc1)C(=O)N[C@@H](CC(C)C)C(=O)N[C@H](C(=O)N[C@@H](CC(C)C)C(N)=O)[C@@H](C)O (H-YELLHPAGNHAAGILTL-NH2)
	0.5	1580 nM	3060 nM	CC[C@H](C)[C@H](NC(=O)CNC(=O)[C@H](C)NC(=O)[C@H](C)NC(=O)[C@H](C)NC(=O)[C@H](CC(N)=O)NC(=O)CNC(=O)[C@H](C)NC(=O)CNC(=O)[C@H](Cc1cnc[nH]1)NC(=O)[C@H](CC(C)C)NC(=O)[C@H](CC(C)C)NC(=O)[C@H](CCC(=O)O)NC(=O)[C@@H](N)Cc1ccc(O)cc1)C(=O)N[C@@H](CC(C)C)C(=O)N[C@H](C(=O)N[C@@H](CC(C)C)C(N)=O)[C@@H](C)O (H-YELLHGAGNAAAGILTL-NH2)
	3.4	1440 nM	422 nM	CC[C@H](C)[C@H](NC(=O)CNC(=O)[C@H](C)NC(=O)[C@H](C)NC(=O)[C@H](Cc1cnc[nH]1)NC(=O)[C@H](CC(N)=O)NC(=O)CNC(=O)[C@H](C)NC(=O)[C@H](C)NC(=O)[C@H](Cc1cnc[nH]1)NC(=O)[C@H](CC(C)C)NC(=O)[C@H](CC(C)C)NC(=O)[C@H](CCC(=O)O)NC(=O)[C@@H](N)Cc1ccc(O)cc1)C(=O)N[C@@H](CC(C)C)C(=O)N[C@H](C(=O)N[C@@H](CC(C)C)C(N)=O)[C@@H](C)O (H-YELLHAAGNHAAGILTL-NH2)
	0.7	99.3 nM	144 nM	CC[C@H](C)[C@H](NC(=O)CNC(=O)[C@H](C)NC(=O)[C@H](C)NC(=O)[C@H](Cc1cnc[nH]1)NC(=O)[C@H](CC(N)=O)NC(=O)CNC(=O)[C@H](CO)NC(=O)[C@H](C)NC(=O)[C@H](CCC(N)=O)NC(=O)[C@H](CC(C)C)NC(=O)[C@H](CC(C)C)NC(=O)[C@H](CCCNC(=N)N)NC(=O)[C@H](CCC(N)=O)NC(=O)[C@H](CC(C)C)NC(=O)[C@@H](N)CCCNC(=N)N)C(=O)N[C@@H](CC(C)C)C(=O)N[C@H](C(=O)N[C@@H](CCSC)C(N)=O)[C@@H](C)O (H-RLQRLLQASGNHAAGILTM-NH2)

Source: ChEMBL document CHEMBL3102805, “Truncated Orexin Peptides: Structure-Activity Relationship Studies” (ACS Med Chem Lett, 2013)
